In ChEMBL document CHEMBL3085642, “Synthesis and evaluation of novel 4-nitropyrrole-based 1,3,4-oxadiazole derivatives as antimicrobial and anti-tubercular agents” (Eur J Med Chem, 2013) one finds Ratio, IC50 and MIC data, which are given here for eight compounds.

Usually IC50 stands for the concentration that inhibits the measured activity by half. Usually MIC stands for the lowest concentration that inhibits growth of the organism.

For assay [1], the system named is Candida albicans. The assay can be described thus: Ratio of ampotericin-B MIC to compound MIC against Candida albicans. The assay is classed as functional.
The test system of assay [2] is Vero. The assay can be described thus: Cytotoxicity against african green monkey Vero cells after 72 hrs by MTT assay. The assay is classed as cell-based. The following applies: Chlorocebus sabaeus. The essentials:
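Vero cells were exposed to compounds for 72 h. Viability was measured by cellular conversion of MTT into formazan (non-radioactive proliferation assay), and the cytotoxic concentration was reported as IC50.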
(In general: Formazan colour is commonly taken as a measure of viable cells.)

Assay [3] has as its system Staphylococcus aureus. The assay can be described thus: Ratio of ciprofloxacin MIC to compound MIC against methicillin-susceptible Staphylococcus aureus ATCC 35556. The assay is classed as functional.
The test system of assay [4] is Staphylococcus aureus. The assay is described as follows: Antibacterial activity against methicillin-susceptible Staphylococcus aureus ATCC 35556 by broth dilution method. It counts as functional. Background: Broth dilution looks for growth in wells or tubes with falling amounts of substance.
Assay [5] has as its system Staphylococcus aureus. The assay can be described thus: Antibacterial activity against Staphylococcus aureus ATCC 25923 by two fold broth dilution method. It counts as functional.
Assay [6] deals with Klebsiella pneumoniae. The assay is described as follows: Antibacterial activity against Klebsiella pneumoniae by two fold broth dilution method. The assay is classed as functional.
In assay [7] the test system is Escherichia coli. The assay can be described thus: Antibacterial activity against Escherichia coli ATCC 25922 by two fold broth dilution method. It counts as functional.
Assay [8] relates to Staphylococcus aureus. The assay is described as follows: Ratio of ciprofloxacin MIC to compound MIC against Staphylococcus aureus ATCC 25923. It counts as functional.
Assay [9] has as its system Candida albicans. The assay is described as follows: Antifungal activity against Candida albicans after 48 hrs by two fold agar dilution method. The assay is classed as functional. The gist of the method: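 Two-fold serial dilutions in DMSO were tested against C. albicans by agar dilution. Cultures were incubated for 48 h at 35 °C and growth was monitored. MIC was taken as the lowest concentration (highest dilution) that arrested fungal growth.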
(In general: In agar dilution the substance is mixed into plates at graded concentrations.)

Assay [10] relates to Mycobacterium tuberculosis. The assay can be described thus: Antitubercular activity against Mycobacterium tuberculosis H37Rv after 7 days by resazurin microtitre assay. It counts as functional. The following applies: 168 h.
Assay [11] concerns Staphylococcus aureus. The assay can be described thus: Antibacterial activity against methicillin-resistant Staphylococcus aureus ATCC 43866 by broth dilution method. The assay is classed as functional.
Assay [12] has as its system Bacillus spizizenii. The assay is described as follows: Antibacterial activity against Bacillus subtilis ATCC 6633 by two fold broth dilution method. The assay is classed as functional.

Values after ≈ are worked out from the molar mass of the structure shown.

Regarding `COc1cccc(OC)c1-c1nnc(-c2cc([N+](=O)[O-])cn2C)o1`, the Ratio in assay [1], in assay [3] and in [8] was 2 in each case. Besides, in [2], half-maximal inhibition (IC50) was put at 177 µM. The MIC in assay [4] was found to be 0.39 µg/mL (≈ 1.18 µM); in assay [5] it was 0.78 µg/mL (≈ 2.36 µM); in [6], 12.5 µg/mL (≈ 37.8 µM); in [7] it was 6.25 µg/mL (≈ 18.9 µM); in [9], 1.56 µg/mL (≈ 4.72 µM); in assay [10], 32 µg/mL (≈ 96.9 µM). Further, the MIC in assay [11] and in [12] was 1.56 µg/mL (≈ 4.72 µM) throughout.
Regarding `COc1ccc(-c2nnc(-c3cc([N+](=O)[O-])cn3C)o2)cc1`, the Ratio in assay [1], in [3] and in [8] was 2 in each case. The IC50 in assay [2] amounted to 281 µM. Further, the MIC in assay [4] is 0.39 µg/mL (≈ 1.3 µM); in assay [5], 0.78 µg/mL (≈ 2.6 µM); in [6] it was 12.5 µg/mL (≈ 41.6 µM); in assay [7], 6.25 µg/mL (≈ 20.8 µM); in assay [9], 1.56 µg/mL (≈ 5.2 µM); in [11], 1.56 µg/mL (≈ 5.2 µM). Besides, the MIC in assay [12] was 1.56 µg/mL (≈ 5.2 µM).
On to `Cn1cc([N+](=O)[O-])cc1-c1nnc(-c2ccns2)o1`, for which the Ratio in [1], in [3] and in [8] was 2 each time. Further, the IC50 in assay [2] came to 320 µM. Besides, the MIC in assay [4] was 0.39 µg/mL (≈ 1.41 µM); in assay [5], 0.78 µg/mL (≈ 2.81 µM); in assay [6] it was 12.5 µg/mL (≈ 45.1 µM); in assay [7], 6.25 µg/mL (≈ 22.5 µM); in assay [9], 1.56 µg/mL (≈ 5.63 µM); in [11] it was 1.56 µg/mL (≈ 5.63 µM). It took 1.56 µg/mL (≈ 5.63 µM) to inhibit growth in assay [12] (MIC).
For `Cn1cc([N+](=O)[O-])cc1-c1nnc(-c2cccc([N+](=O)[O-])c2O)o1`, the Ratio in assay [1], in [3] and in assay [8] was 2 in each case. The compound also came in with a half-maximal inhibitory concentration (IC50) in assay [2] of 269 µM. Moreover, the MIC in assay [4] worked out at 0.39 µg/mL (≈ 1.18 µM); in assay [5], 0.78 µg/mL (≈ 2.35 µM); in [6], 12.5 µg/mL (≈ 37.7 µM); in assay [7], 3.12 µg/mL (≈ 9.43 µM); in assay [9] it was 1.56 µg/mL (≈ 4.71 µM); in assay [11] it was 1.56 µg/mL (≈ 4.71 µM). The compound also gave an MIC in [12] of 1.56 µg/mL (≈ 4.71 µM).
In the case of `Cn1cc([N+](=O)[O-])cc1-c1nnc(Cc2ccc(F)c3ccccc23)o1`, the Ratio in assay [1], in assay [3] and in assay [8] was 2 throughout. In addition, half-maximal inhibition in [2] (IC50) required 119 µM. For the same compound, the MIC is 0.39 µg/mL (≈ 1.11 µM) in [4]; 0.78 µg/mL (≈ 2.21 µM) in [5]; 12.5 µg/mL (≈ 35.5 µM) in [6]; 6.25 µg/mL (≈ 17.7 µM) in assay [7]; 1.56 µg/mL (≈ 4.43 µM) in assay [9]; 1.56 µg/mL (≈ 4.43 µM) in assay [11]. Moreover, in [12], the MIC amounted to 1.56 µg/mL (≈ 4.43 µM).
With `Cn1cc([N+](=O)[O-])cc1-c1nnc(-c2ccco2)o1`, the Ratio in assay [1] and in assay [8] was 2 each time. The concentration for half-maximal inhibition (IC50) in assay [2] was 190 µM. Also, the MIC was 1.56 µg/mL (≈ 6 µM) in assay [4]; 0.78 µg/mL (≈ 3 µM) in assay [5]; 50 µg/mL (≈ 192 µM) in assay [6]; 3.12 µg/mL (≈ 12 µM) in assay [7]; 1.56 µg/mL (≈ 6 µM) in assay [9]; 60.2 µg/mL (≈ 231 µM) in assay [10]. Further, the MIC in assay [11] and in assay [12] was 1.56 µg/mL (≈ 6 µM) each time.
For `Cn1cc([N+](=O)[O-])cc1-c1nnc(-c2ccccc2OC(F)(F)F)o1`, the Ratio in assay [1], in [3] and in assay [8] was 2 throughout. In assay [2], this compound displayed an IC50 of 308 µM. Further, the MIC in assay [4] is 0.39 µg/mL (≈ 1.1 µM); in assay [5], 0.78 µg/mL (≈ 2.2 µM); in assay [6], 12.5 µg/mL (≈ 35.3 µM); in assay [7] it was 3.12 µg/mL (≈ 8.82 µM); in assay [9], 1.56 µg/mL (≈ 4.4 µM); in assay [10] it was 3.8 µg/mL (≈ 10.7 µM). Moreover, the MIC in assay [11] and in assay [12] was 1.56 µg/mL (≈ 4.4 µM) throughout.
In the case of `Cn1cc([N+](=O)[O-])cc1-c1nnc(-c2cc3ccccc3[nH]2)o1`, the Ratio in assay [1], in assay [3] and in assay [8] was 2 throughout. Further, the IC50 in assay [2] was 109 µM. The MIC was found to be 0.39 µg/mL (≈ 1.26 µM) in [4]; 0.78 µg/mL (≈ 2.52 µM) in assay [5]; 12.5 µg/mL (≈ 40.4 µM) in [6]; 6.25 µg/mL (≈ 20.2 µM) in assay [7]; 1.56 µg/mL (≈ 5.04 µM) in [9]; 1.56 µg/mL (≈ 5.04 µM) in assay [11]. In assay [12], inhibition of growth (MIC) required 1.56 µg/mL (≈ 5.04 µM).
